Compound activity from PubChem.
Most compounds without a hit are left out; they make up all but 3.7% or so of the library.
KCNQ1 block: human KCNQ1 channel inhibition; CHO-K1 KCNQ1, FluxOR thallium flux fluorescence; stronger effect = higher value; 310,000 tested, 1.3% active; B-score at 10 µM; P51787; AID 2642;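 active = compounds whose thallium flux B-score, printed positive for inhibition, exceeds three library SD while starting fluorescence stays within three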;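 also: channel opened by potassium depolarization with thallium stimulus after 20 min compound exposure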
KCNK9 block: inhibitors of human KCNK9 two-pore domain potassium channel; Q9NPC2; HEK293 KCNK9, FluxOR thallium flux fluorescence; stronger effect = lower value; B-score at 10 µM; 310,000 tested, 1.2% active; AID 488922;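 active = ratio B-score over 3 SD below the library mean, with starting fluorescence within 5 SD of its mean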;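 also: negative B-score means less thallium flux so channel inhibition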
hERG rescue: compounds protecting human hERG from proarrhythmic drug block; activation (rescue from dofetilide block), less the hit threshold, % at 10 µM; Q12809; CHO-hERG, FluxOR thallium flux, dofetilide IC70 present; 310,000 tested, 0.51% active; AID 1511;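 active = activation above the mean of controls blocked by dofetilide plus 5 SD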;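 also: thallium influx through hERG after potassium depolarization seen as dye fluorescence rise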
KCNK3 block: human KCNK3 channel inhibition, primary screen | O14649 | CHO-KCNK3 thallium flux, FluxOR fluorescence; stronger effect = lower value | B-score at 10 µM | 340,000 tested, 0.84% active;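 active = B-score under library mean minus 4 SD, starting fluorescence ratio at most library mean plus 5 SD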;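 also: more negative B-score means stronger inhibition of thallium flux through KCNK3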
Target sequence (O14649 whole entry, looked up): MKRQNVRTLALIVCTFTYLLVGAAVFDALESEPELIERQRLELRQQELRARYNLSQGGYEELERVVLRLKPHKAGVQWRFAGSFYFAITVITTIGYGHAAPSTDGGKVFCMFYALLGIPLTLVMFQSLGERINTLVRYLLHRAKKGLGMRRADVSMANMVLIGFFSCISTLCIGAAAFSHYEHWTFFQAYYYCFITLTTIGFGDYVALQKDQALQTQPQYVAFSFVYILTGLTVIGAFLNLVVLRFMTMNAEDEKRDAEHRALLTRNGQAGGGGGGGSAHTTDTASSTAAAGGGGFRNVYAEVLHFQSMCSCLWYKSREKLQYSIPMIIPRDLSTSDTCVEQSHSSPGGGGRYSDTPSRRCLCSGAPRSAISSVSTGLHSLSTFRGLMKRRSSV
Kir21 block: Kir2.1 (mouse) channel inhibition; P35561; HEK293-Kir2.1, FluxOR thallium flux fluorescence; stronger effect = lower value; B-score at 10 µM; 310,000 tested, 0.85% active;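 active = fluorescence ratio B-score at or below minus 3 SD of library scores, with starting-brightness B-score within 2 SD, cut at about -4.2 in these data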;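 also: channel flux triggered by added potassium and thallium sulfate stimulus; B-score of peak minus minimum fluorescence over baseline after thallium stimulus; more negative B-score means stronger Kir2.1 block with less thallium influx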
KCNQ1 pot: human KCNQ1 channel potentiation or activation; CHO-K1 KCNQ1, thallium flux FluxOR fluorescence; stronger effect = higher value; B-score at 10 µM; 310,000 tested, 0.35% active;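 active = fluorescence ratio B-score, a plate-corrected score, at least three library SD, with initial intensity B-score within 5 SD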
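System: Stable KCNQ1 CHO-K1 line | Incubation: 90 min dye loading and 20 min compound exposure, both at room temperature | Measure: Ratio B score | Medium: Assay buffer for compound exposure, DMSO matched across wells | Compound dosing: Single-concentration screen | Probe or stimulus: K+/Tl+ depolarizing stimulus | Measured by: Kinetic FluxOR fluorescence, 10 s baseline plus 110 s post-stimulus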
KCNK3 inh conf: confirmation of human KCNK3 two-pore domain potassium channel inhibitors | shares compounds with KCNK3 block | CHO-KCNK3 thallium flux, FluxOR fluorescence; 0% buffer, 100% carvedilol maximal block | ratio percent of control, % at 10 µM | 2,400 tested, 99% active;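 active = ratio percent of control, averaged over triplicates, above buffer control mean plus 5 SD, cut at about 64% in these data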;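 also: ratio is the fluorescence rise from min to max over baseline after thallium stimulus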
KCNK3 noninduced: activity in cells without induced KCNK3 expression. 2,400 tested, 40% active. non-induced KCNK3 parental cells, FluxOR thallium flux; stronger effect = lower value. shares compounds with KCNK3 block. thallium flux ratio (lower = more inhibition) at 10 µM;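 active = thallium flux ratio, averaged over three wells, more than 5 SD below the buffer control mean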;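 also: host cells are CHO cells without KCNK3 induction; ratio is peak minus trough fluorescence over baseline then normalized to buffer controls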
An asterisk follows results filed as active; i = inactive; x = no result shown.

SMILES	KCNQ1 block	KCNK9 block	hERG rescue	KCNK3 block	Kir21 block	KCNQ1 pot	KCNK3 inh conf	KCNK3 noninduced
C=C(c1cn(C(C)=O)c2ccccc12)c1cn(C(C)=O)c2ccccc12	x	x	x	-12*	x	x	62*	0.15*
C/C(=N\NC(=O)C1(C)CC1(Br)Br)c1cccc(NC(=O)c2ccc(C)o2)c1 (configuration not stated)	i	i	-14	-9.6*	-1.6	i	108*	0.14*
Cc1ccccc1OCCCn1c(=O)sc2ccccc21	i	i	-9	-9.6*	0	i	94*	i
Cc1ccc(C)c(NC(=O)COC(=O)CCC(=O)c2cccs2)c1	i	i	-5	i	0.04	i	x	x
O=C(NCCCN1CCOCC1)C(=O)NCc1ccco1	i	i	-2	i	-0.33	i	x	x
COc1ccc(NC2c3ccccc3C(=O)N2c2ccccn2)cc1Cl (configuration not stated)	i	-7.5*	-8	-11*	1.8	i	112*	i
c1ccc(COn2nnc3ccccc32)c(COn2nnc3ccccc32)c1	i	i	-10	-9.7*	-5.7*	i	102*	i
O=S(=O)(Cc1ccccc1)Nc1ccc(S(=O)(=O)NCC2CCCO2)cc1 (configuration not stated)	i	i	-2	i	-0.97	i	x	x
O=C(N[C@H]1CCC(=O)N(CCSc2ccc(Br)cc2)CC1)OCc1ccccc1	x	x	x	i	x	x	x	x
O=C(CCNS(=O)(=O)c1ccccc1F)N1CCN(C(c2ccccc2)c2ccccc2)CC1	i	-7.4*	-14	-8.9*	0.03	i	101*	i
CCC(c1nnnn1Cc1ccccc1)N1CCN(C(=O)c2ccco2)CC1 (configuration not stated)	i	i	-9	-12*	1.9	i	72*	i
O=C(Nc1ccccc1N1CCCCC1)c1ccc(OC(F)F)cc1	i	-7.3*	-1	-12*	0.33	i	92*	i
COc1ccc(C2C(C#N)=C(N)Oc3cc(O)ccc32)cc1Cl (configuration not stated)	6*	i	-16	-9*	-2.9	i	110*	0.15*
Cc1ccc(-c2nn(CCC(=O)NN3CCOCC3)c(=O)c3ccccc23)cc1	i	i	-6	i	0.92	i	x	x
COc1ccc2nc(SCC(=O)O)nc(C)c2c1	x	x	x	i	x	x	x	x
CC(C)Nc1cc(N2CCCC2)ccc1[N+](=O)[O-]	i	i	-8	i	2.4	i	x	x
CC(=O)C1=C(Nc2ccccc2)CC(C)(O)C(C(C)=O)C1c1ccccc1 (configuration not stated)	i	i	-3	-12*	1.2	i	52*	i
COc1cccc(NC(=O)c2cc3ccccc3o/c2=N\O)c1	i	i	-23	-8.7*	-3.5	i	125*	0.13*
CN1CCN(CCCNC(=O)c2ccc(/C=C3\Oc4ccccc4N(Cc4ccccc4F)C3=O)cc2)CC1	i	i	-20	i	0.04	i	x	x
CCC(NC(=O)CSc1nnnn1C1CC1)c1ccc(Br)cc1 (configuration not stated)	x	x	x	i	x	x	x	x
O=C(Nc1ccccc1N1CCOCC1)C1(c2ccc(Cl)cc2)CCC1	i	i	-12	-11*	-1.6	i	100*	i
Cc1ccc(OCn2c(=O)sc3ccccc32)cc1	i	i	-9	-11*	1.6	i	112*	i
O=c1c2sc3nc(N4CCOCC4)c4c(c3c2ncn1C(c1ccccc1)c1ccccc1)CCCC4	x	x	x	i	x	x	x	x
COc1ccccc1N1CCN(C(=O)CN(C2CCCCC2)S(C)(=O)=O)CC1	i	i	-11	i	0.23	i	x	x
c1ccc(Cn2nnnc2C(c2cccs2)N2CCCCCC2)cc1 (configuration not stated)	i	i	-6	-10*	-1.4	i	116*	0.13*
SMILES	KCNQ1 block	KCNK9 block	hERG rescue	KCNK3 block	Kir21 block	KCNQ1 pot	KCNK3 inh conf	KCNK3 noninduced
O=C(Oc1ccc2ccc(=O)oc2c1)c1ccccc1	i	i	-11	i	0.67	i	x	x
COc1ccc(OC)c(C2(O)CSC(=Nc3cccnc3)N2Cc2ccco2)c1 (configuration not stated)	i	i	-16	-11*	-0.34	i	0	i
Cc1ccccc1-n1nnnc1SCc1csc(-c2ccccc2)n1	i	i	-13	-11*	-0.87	i	105*	i
Cc1cccc(Sc2c(C=O)c3ccccc3n2C)c1	i	i	-6	-10*	-0.87	i	110*	0.14*
CC1=C(C(=O)Nc2cccc(C(=O)NC3CCCC(C)C3C)c2)SCCO1 (configuration not stated)	i	i	-11	-9.3*	0.68	i	97*	i
O=C(O)Cn1cc(C(=O)c2cccs2)c2ccccc21	i	i	-9	i	2.5	i	x	x
Cc1sc2nc(C3CC3)nc(N3CCN(C(=O)c4ccc(Cl)cc4)CC3)c2c1C	6*	i	-7	-13*	-0.29	i	96*	0.15*
COc1cccc(CN(C)C(=O)c2sccc2-c2ccccc2)c1OC	i	i	-9	i	-3.6	i	x	x
CSc1nc(=S)n(-c2ccc([N+](=O)[O-])cc2)c(C)c1C(C)=O	i	i	-6	i	0.47	i	x	x
O=C(CCc1c[nH]c2ccccc12)OCc1cccc([N+](=O)[O-])c1	i	i	-10	-9.4*	0.43	i	83*	i
Cc1c(/C=N/NC(=O)c2ccccc2O)c2ccccn2c1C(=O)c1ccc(F)cc1	10*	-7.9*	-20	-11*	0.1	i	129*	0.16*
CCOC(=O)c1ccc[n+](CC(=O)Nc2cc(C(F)(F)F)ccc2Cl)c1	i	i	-6	i	1.5	i	x	x
CC[n+]1c(/C=C(\C)SC)sc2ccccc21	i	i	-1	i	1.8	i	x	x
Cc1sc2ncnc(N3CCC(C(=O)Nc4ccc(OC(F)F)c(Cl)c4)CC3)c2c1C	x	x	x	-13*	x	x	142*	0.14*
Cc1cccc(NC(=O)CSCC(=O)Nc2ccccc2N2CCCC2)c1	i	i	-14	-9.6*	-4.3*	i	87*	i
